Measured values from ChEMBL document CHEMBL1157144, “Novel 16-membered macrolides modified at C-12 and C-13 positions of midecamycin A1 and miokamycin. Part 1: Synthesis and evaluation of 12,13-carbamate and 12-arylalkylamino-13-hydroxy analogues” (2008).
Converted amounts (≈) assume the structure as drawn.

Legend:
Type in all cases: functional
[1] = system: Staphylococcus aureus; experiment: Antibacterial activity against standard Staphylococcus aureus after 20 hrs by agar dilution method
Outline: (§1)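 Agar dilution MIC. The inoculum came from a seed culture in Sensitivity test broth. A 5 µl portion of a cell suspension of about 10^6 CFU/ml was inoculated onto Sensitivity disk agar supplemented with 5% horse blood. Plates were incubated at 37 °C for 20 h, then MIC was read.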

[2] = system: Staphylococcus aureus; experiment: Antibacterial activity against susceptible Staphylococcus aureus after 20 hrs by agar dilution method; outline: as §1
[3] = system: Staphylococcus aureus; experiment: Antibacterial activity against ermA-constitutive resistant Staphylococcus aureus after 20 hrs by agar dilution method; outline: as §1
[4] = system: Staphylococcus aureus; experiment: Antibacterial activity against ermB-inducible resistant Staphylococcus aureus after 20 hrs by agar dilution method; outline: as §1
[5] = system: Staphylococcus aureus; experiment: Antibacterial activity against ermC-inducible resistant Staphylococcus aureus after 20 hrs by agar dilution method; outline: as §1
[6] = system: Streptococcus pneumoniae; experiment: Antibacterial activity against susceptible Streptococcus pneumoniae after 20 hrs by agar dilution method
Outline: (§2)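 MIC by agar dilution. Strains grown on blood agar plates for seed culture. About 5 µl of a suspension of roughly 10^6 CFU/ml spotted onto Sensitivity disk agar with 5% horse blood. Plates incubated at 37 °C for 20 h, then MIC read.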

[7] = system: Streptococcus pneumoniae; experiment: Antibacterial activity against ermB-constitutive resistant Streptococcus pneumoniae after 20 hrs by agar dilution method
Outline: (§3)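 Agar dilution MIC. Streptococcal strains were pre-cultured on blood agar plates. A 5 µl portion of a cell suspension of about 10^6 CFU/ml was inoculated onto Sensitivity disk agar supplemented with 5% horse blood. Plates were incubated at 37 °C for 20 h, then MIC was read.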

[8] = system: Streptococcus pneumoniae; experiment: Antibacterial activity against ermB-inducible resistant Streptococcus pneumoniae after 20 hrs by agar dilution method; outline: as §3
[9] = system: Streptococcus pneumoniae; experiment: Antibacterial activity against mefE efflux-resistant Streptococcus pneumoniae after 20 hrs by agar dilution method; outline: as §3
[10] = system: Streptococcus pyogenes; experiment: Antibacterial activity against ermB-constitutive resistant Streptococcus pyogenes after 20 hrs by agar dilution method; outline: as §3
[11] = system: Streptococcus pyogenes; experiment: Antibacterial activity against mefE efflux-resistant Streptococcus pyogenes after 20 hrs by agar dilution method; outline: as §3
[12] = system: Moraxella catarrhalis; experiment: Antibacterial activity against standard Moraxella catarrhalis after 20 hrs by agar dilution method; outline: as §2
[13] = system: Haemophilus influenzae; experiment: Antibacterial activity against standard Haemophilus influenzae after 20 hrs by agar dilution method; outline: as §2
[14] = system: Haemophilus influenzae; experiment: Antibacterial activity against susceptible Haemophilus influenzae after 20 hrs by agar dilution method; outline: as §2

SMILES	MIC [1] [µg/mL]	MIC [2] [µg/mL]	MIC [3] [µg/mL]	MIC [4] [µg/mL]	MIC [5] [µg/mL]	MIC [6] [µg/mL]	MIC [7] [µg/mL]	MIC [8] [µg/mL]	MIC [9] [µg/mL]	MIC [10] [µg/mL]	MIC [11] [µg/mL]	MIC [12] [µg/mL]	MIC [13] [µg/mL]	MIC [14] [µg/mL]
CCC(=O)O[C@@H]1CC(=O)O[C@H](C)C[C@H](O)[C@H](N(C)CCCCc2ccccc2)/C=C/[C@H](OC(C)=O)[C@H](C)C[C@H](CC=O)[C@H](O[C@@H]2O[C@H](C)[C@@H](O[C@H]3C[C@@](C)(O)[C@@H](OC(=O)CC)[C@H](C)O3)[C@H](N(C)C)[C@H]2O)[C@H]1OC	0.39 (≈ 0.377 µM)	0.39 (≈ 0.377 µM)	> 100	1.56 (≈ 1.51 µM)	0.78 (≈ 0.753 µM)	0.05 (≈ 0.0483 µM)	> 100	12.5 (≈ 12.1 µM)	0.2 (≈ 0.193 µM)	100 (≈ 96.6 µM)	0.2 (≈ 0.193 µM)	0.78 (≈ 0.753 µM)	3.13 (≈ 3.02 µM)	25 (≈ 24.1 µM)
CCC(=O)O[C@@H]1CC(=O)O[C@H](C)C[C@@H]2OC(=O)N[C@@H]2/C=C/[C@H](OC(C)=O)[C@H](C)C[C@H](CC=O)[C@H](O[C@@H]2O[C@H](C)[C@@H](O[C@H]3C[C@@](C)(O)[C@@H](OC(=O)CC)[C@H](C)O3)[C@H](N(C)C)[C@H]2O)[C@H]1OC	0.39 (≈ 0.426 µM)	0.39 (≈ 0.426 µM)	> 100	0.39 (≈ 0.426 µM)	0.78 (≈ 0.852 µM)	0.2 (≈ 0.219 µM)	> 100	> 100	0.2 (≈ 0.219 µM)	> 100	0.2 (≈ 0.219 µM)	0.39 (≈ 0.426 µM)	0.78 (≈ 0.852 µM)	6.25 (≈ 6.83 µM)
CCC(=O)O[C@@H]1CC(=O)O[C@H](C)C[C@@H]2OC(=O)N(CCCc3ccccc3)[C@@H]2/C=C/[C@H](OC(C)=O)[C@H](C)C[C@H](CC=O)[C@H](O[C@@H]2O[C@H](C)[C@@H](O[C@H]3C[C@@](C)(O)[C@@H](OC(=O)CC)[C@H](C)O3)[C@H](N(C)C)[C@H]2O)[C@H]1OC	0.78 (≈ 0.755 µM)	0.78 (≈ 0.755 µM)	> 100	1.56 (≈ 1.51 µM)	0.78 (≈ 0.755 µM)	0.2 (≈ 0.194 µM)	> 100	> 100	0.2 (≈ 0.194 µM)	> 100	0.2 (≈ 0.194 µM)	1.56 (≈ 1.51 µM)	6.25 (≈ 6.05 µM)	100 (≈ 96.8 µM)
CCC(=O)O[C@@H]1CC(=O)O[C@H](C)C[C@@H]2OC(=O)N(Cc3ccccc3)[C@@H]2/C=C/[C@H](OC(C)=O)[C@H](C)C[C@H](CC=O)[C@H](O[C@@H]2O[C@H](C)[C@@H](O[C@H]3C[C@@](C)(O)[C@@H](OC(=O)CC)[C@H](C)O3)[C@H](N(C)C)[C@H]2O)[C@H]1OC	0.39 (≈ 0.388 µM)	0.39 (≈ 0.388 µM)	> 100	0.39 (≈ 0.388 µM)	0.78 (≈ 0.776 µM)	0.2 (≈ 0.199 µM)	> 100	100 (≈ 99.5 µM)	0.2 (≈ 0.199 µM)	> 100	0.2 (≈ 0.199 µM)	1.56 (≈ 1.55 µM)	3.13 (≈ 3.11 µM)	25 (≈ 24.9 µM)
CCC(=O)O[C@@H]1CC(=O)O[C@H](C)C/C=C/C=C/[C@H](OC(C)=O)[C@H](C)C[C@H](CC=O)[C@H](O[C@@H]2O[C@H](C)[C@@H](O[C@H]3C[C@@](C)(O)[C@@H](OC(=O)CC)[C@H](C)O3)[C@H](N(C)C)[C@H]2O)[C@H]1OC	0.39 (≈ 0.456 µM)	0.39 (≈ 0.456 µM)	> 100	0.39 (≈ 0.456 µM)	0.78 (≈ 0.911 µM)	0.2 (≈ 0.234 µM)	> 100	100 (≈ 117 µM)	0.2 (≈ 0.234 µM)	> 100	0.39 (≈ 0.456 µM)	0.78 (≈ 0.911 µM)	3.13 (≈ 3.66 µM)	25 (≈ 29.2 µM)
CCC(=O)O[C@@H]1CC(=O)O[C@H](C)C[C@@H]2OC(=O)N(CCCCc3ccccc3)[C@@H]2/C=C/[C@H](OC(C)=O)[C@H](C)C[C@H](CC=O)[C@H](O[C@@H]2O[C@H](C)[C@@H](O[C@H]3C[C@@](C)(O)[C@@H](OC(=O)CC)[C@H](C)O3)[C@H](N(C)C)[C@H]2O)[C@H]1OC	0.78 (≈ 0.745 µM)	0.39 (≈ 0.372 µM)	> 100	0.39 (≈ 0.372 µM)	0.78 (≈ 0.745 µM)	0.2 (≈ 0.191 µM)	> 100	100 (≈ 95.5 µM)	0.2 (≈ 0.191 µM)	> 100	0.39 (≈ 0.372 µM)	3.13 (≈ 2.99 µM)	6.25 (≈ 5.97 µM)	> 100
CC[C@H]1OC(=O)[C@H](C)[C@@H](O[C@H]2C[C@@](C)(OC)[C@@H](O)[C@H](C)O2)[C@H](C)[C@@H](O[C@@H]2O[C@H](C)C[C@H](N(C)C)[C@H]2O)[C@](C)(OC)C[C@@H](C)C(=O)[C@H](C)[C@@H](O)[C@]1(C)O [CLARITHROMYCIN]	0.1 (≈ 0.134 µM)	0.1 (≈ 0.134 µM)	> 100	> 100	1.56 (≈ 2.09 µM)	0.025 (≈ 0.0334 µM)	> 100	> 100	0.78 (≈ 1.04 µM)	> 100	3.13 (≈ 4.18 µM)	0.1 (≈ 0.134 µM)	1.56 (≈ 2.09 µM)	6.25 (≈ 8.36 µM)
